This note sets out measurements from article PMC8600527 (ACS Omega, 2021).

Test [1] concerns carrageenan-induced paw edema. The experiment in a line: Carrageenan-induced paw edema in mice. Particulars: 1 mg/kg; paw volume 0 h vs 10 h. The test is classed as in vivo, Balb/c mice. Put shortly:
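Female Balb/c mice were fasted overnight and dosed orally with test compound at 1, 2 or 5 mg/kg (n = 5 per group). 1% carrageenan in PBS was injected subplantar into the left hind paw. Paw volume was read by plethysmometer at 1, 3, 6, 8 and 10 h. % inhibition was calculated from edema volume in control vs treated groups.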

Test [2] relates to macrophage phagocytosis. The experiment in a line: Macrophage phagocytosis by the carbon clearance method. Particulars: mice, 1 mg/kg. The test is classed as in vivo, Balb/C mice (Mus musculus). Put shortly:
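Mice received saline, test compound (1, 2, 5 mg/kg) or dexamethasone (1 mg/kg) as reference. On day 6, carbon ink suspension was injected via the tail vein. Retro-orbital blood was taken at 0 and 30 min, lysed in 0.1% sodium carbonate, and read at 675 nm. Phagocytic index was derived from OD change between the two times (n = 5).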

Take `C[C@@H]1C[C@H]2[C@@H]3CCC4=CC(=O)C=C[C@]4(C)[C@@]3(F)[C@@H](O)C[C@]2(C)[C@@]1(O)C(=O)CO` [dexamethasone]: the “percentage inhibition of paw edema” value in test [1] is 88.5%. The molecule further returned a phagocytic index in test [2] of 0.038 ± 0.002.
